Shown are actives, neighbours in structure and some others; about 5.7% of the full set was active somewhere.
Beta cell apopt – beta cell apoptosis inhibition; INS-1E cytokine-induced death, ATP luminescence, 48 h; percent of positive-control rescue, neutral wells zero; AID 435005; 300,000 tested, 0.8% active; protection from apoptosis, % (concentration not given with the values);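 active = Every replicate reaches about 75%, or at least half do and their mean reaches it too, limit read from the data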;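 also: 0% = cytokine-treated negative control wells and 100% = positive control rescue; higher means more ATP so stronger rescue from cytokine killing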
Calb FLC – C. albicans growth modulation with fluconazole; C. albicans CaCi-2 (fluconazole-resistant clinical isolate) + fluconazole, Alamar Blue growth, 48 h; growth inhibition, % (test concentration not listed); 300,000 tested, 0.57% active; AID 1979;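 active = growth inhibition above about 58% in most replicates, limit read from the data, passing the limit was not always enough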;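 also: all wells also contain fluconazole at 8 µg/ml as a sub-toxic cotreatment; 0% = median of DMSO wells and 100% = median of geldanamycin control wells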
Mdm2 MdmX PPI – disrupts the human Mdm2-MdmX interaction | inhibition, % at 8 µM | AID 485346 | SaOS-2 split-luciferase Mdm2/MdmX complementation, luminescence | 330,000 tested, 3% active;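 active = inhibition of at least 50% at 8 µM in the primary screen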
Target sequence (O15151 whole entry, looked up): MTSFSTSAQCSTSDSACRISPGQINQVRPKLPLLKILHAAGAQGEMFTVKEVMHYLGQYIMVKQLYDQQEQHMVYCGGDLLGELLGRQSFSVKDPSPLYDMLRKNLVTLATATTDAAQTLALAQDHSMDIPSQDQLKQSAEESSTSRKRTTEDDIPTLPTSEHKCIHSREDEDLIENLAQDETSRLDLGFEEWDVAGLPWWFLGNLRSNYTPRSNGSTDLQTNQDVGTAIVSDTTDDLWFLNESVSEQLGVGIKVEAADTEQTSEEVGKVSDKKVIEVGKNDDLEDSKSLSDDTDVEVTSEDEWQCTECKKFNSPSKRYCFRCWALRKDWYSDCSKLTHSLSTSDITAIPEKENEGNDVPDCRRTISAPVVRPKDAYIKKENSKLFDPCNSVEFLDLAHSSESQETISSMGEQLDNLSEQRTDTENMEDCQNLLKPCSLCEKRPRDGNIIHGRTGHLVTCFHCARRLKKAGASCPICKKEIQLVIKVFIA
Target sequence (Q00987 whole entry, looked up): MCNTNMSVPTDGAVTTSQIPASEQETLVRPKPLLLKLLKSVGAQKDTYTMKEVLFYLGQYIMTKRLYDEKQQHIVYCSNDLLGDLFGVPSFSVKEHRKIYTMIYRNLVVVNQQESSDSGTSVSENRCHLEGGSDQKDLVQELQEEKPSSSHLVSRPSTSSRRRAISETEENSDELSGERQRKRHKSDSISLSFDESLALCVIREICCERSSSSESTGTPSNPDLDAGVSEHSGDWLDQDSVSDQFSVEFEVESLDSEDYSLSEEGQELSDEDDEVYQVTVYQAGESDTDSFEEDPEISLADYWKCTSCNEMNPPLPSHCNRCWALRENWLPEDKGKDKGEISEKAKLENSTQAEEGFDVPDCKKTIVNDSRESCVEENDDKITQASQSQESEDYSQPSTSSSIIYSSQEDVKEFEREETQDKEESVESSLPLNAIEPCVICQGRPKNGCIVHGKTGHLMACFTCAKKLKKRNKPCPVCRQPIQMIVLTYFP
CSC inhib – cancer stem cell inhibition. AID 2717. inhibition, % at 7.5 µM. 300,000 tested, 1.1% active. cancer stem cell-like cells viability, luminescence; in the data active = inhibition above about 75%; tested in HMLE shEcad cells
SKKanGAS inh – inhibitors of SKKanGAS S. pyogenes growth in kanamycin (SK-promoter or general growth effect). inhibition, % at 7.5 µM. BacTiter-Glo, 6 h. 300,000 tested, 1.3% active;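 active = mean replicate score, as percent of positive control median, at least 50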;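 also: strain carries kanamycin resistance gene driven by streptokinase promoter and grows in 40 µg/ml kanamycin; loss of luminescence reflects streptokinase promoter inhibition or plain growth inhibition; 0% = median of DMSO wells and 100% = positive control at its reference dose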
T cruzi inh – T. cruzi replication inhibition; 300,000 tested, 1.4% active; AID 1885; inhibition, % (no concentration beside the values); T. cruzi beta-gal in NIH3T3, luminescence, 90 h;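 active = mean inhibition across valid replicates above about 55%, limit read from the data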;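 also: signal also drops with host cell toxicity which is not excluded here; 0% = plate median of DMSO wells and 100% = zero luminescence signal; higher percent means less beta-gal luminescence so fewer parasites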
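assay system = mouse NIH/3T3 fibroblasts infected with β-gal-expressing T. cruzi Tulahuen C4 | input = 5,000 NIH/3T3 host cells per well | buffer or medium = DMEM plus 2% FBS | timing = 3 h host attachment, then at least 90 h co-culture | measured by = GalScreen luminescence, 60 min | evaluation = luminescence reflecting intracellular parasite burden, expressed as percent inhibition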
Mdm2-MdmX conf – confirmation of human Mdm2/MdmX interaction inhibitors | shares compounds with Mdm2 MdmX PPI | Mdm2-MdmX binding, luminescent assay | inhibition, % at 8 µM | 10,000 tested, 55% active; in the data active = inhibition above about 40%
FLuc counter – full-length luciferase inhibition in Mdm2/MdmX counter-screen | shares compounds with Mdm2 MdmX PPI | SaOS-2 full-length luciferase counterscreen, luminescence | inhibition, % at 8 µM | 6,200 tested, 77% active | AID 504607;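 active = mean inhibition at 8 µM reaching about 37%, which flags the compound as non-specific, limit read from the data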;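 also: p53-null SaOS-2 cells with luciferase driven by a doxycycline-inducible promoter; compound on cells about two nights before reading with doxycycline added after day one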
* = called active by the depositor; ? = inconclusive; / = no result shown.

SMILES	Beta cell apopt	Calb FLC	Mdm2 MdmX PPI	CSC inhib	SKKanGAS inh	T cruzi inh	Mdm2-MdmX conf	FLuc counter
CCc1ccc(/C(C)=N/NC(=O)c2ccc(-n3cnnn3)cc2)cc1	0	/	7	/	/	/	/	/
CC(=O)NS(=O)(=O)c1ccc(NC(=O)/C=C/c2cn(-c3ccccc3)nc2-c2ccccc2)cc1	-1	-3	14	1	39	-15	/	/
Cc1nc(-c2cccc(NC(=O)c3cccs3)c2)cs1	-3	3	-28	8	-6	-8	/	/
CCc1ccc(Nc2cc(C)nc3ncnn23)cc1	-5	23	41	-8	1	-14	/	/
c1cncc(C2Nc3ccccc3-c3nc4ccccc4n32)c1 (configuration not stated)	-7	9	53*	47	-1	-9	52*	64*
C[C@@]12C(=O)Nc3ccccc3C(=O)N1[C@H]1c3cc(Br)ccc3OC[C@@H]1[C@@H]2c1ccccc1	7	/	63*	-17	/	/	53*	31
COc1ccc(OC)c(S(=O)(=O)NC2CCCCNC2=O)c1 (configuration not stated)	/	2	16	/	-4	-3	/	/
Cc1oc(-c2ccc(Cl)cc2)nc1CN1CCC(C(=O)N2CCc3ccccc3C2)CC1	2	20	52*	17	-3	13	37	58*
COc1ccc(C(O)(CC(C)C)C(CN2CCOCC2)c2ccccc2)cc1 (configuration not stated)	1	-4	77*	40	-1	-7	77*	31
O=C(c1cccnc1Nc1ccccc1F)N1CCOCC1	-3	-36	11	-12	-12	-18	/	/
Cc1cccc2cc(C#N)c(SCC(=O)NNC(=O)Cc3ccccc3)nc12	0	-3	78*	-7	-2	3	-2	/
CCc1ccc(N=C2NC(=O)/C(=C/c3cc(OC)c(OC)c(OC)c3)S2)cc1	4	24	46	44	23	46	/	/
CCOC(=O)c1ccc(-c2c(-c3cc(OC)c(OC)c(OC)c3)noc2C)cc1F	1	4	62*	68	0	27	52*	89*
CC1=C(C(=O)N2CCCCC2)C2(CCC(C)CC2)OC1=O (configuration not stated)	15	-1	28	-12	-3	-6	/	/
CC1(C)Cc2c(sc(NC(=O)c3ccc(C(=O)c4ccccc4)cc3)c2C(N)=O)C(C)(C)N1	8	72	73*	-5	?	53	57*	34
Cc1ccc(C(=O)COC(=O)COc2ccccc2[N+](=O)[O-])s1	-5	/	-6	-13	/	/	/	/
O=[N+]([O-])c1cc(Br)c(Nc2ccccc2)c([N+](=O)[O-])c1	68	34	92*	39	4	39	50*	79*
COc1cc(C2c3cc4c(cc3C(OC3OC5COC(c6cccs6)OC5C(O)C3O)C3COC(=O)C23)OCO4)cc(OC)c1O (configuration not stated)	94*	/	94*	101*	42	33	88*	22
COc1ccc(C(=O)Nc2cccc3c2CCCC3)cc1	4	1	51*	48	-1	-9	35	74*
COc1cc(CN2CCCC(CO)(Cc3cccc(Cl)c3)C2)cc(OC)c1O (configuration not stated)	/	-5	18	-9	1	15	/	/
CCCC1/C(=N/O)CC(c2ccccc2)NC1c1ccccc1 (configuration not stated)	/	9	59*	2	12	-1	62*	64*
COCCN1Cc2cccc(C(=O)Nc3ccc(-c4nc5ccccc5[nH]4)cc3)c2C1=O	1	2	40	/	5	7	/	/
O=C(c1ccco1)N1c2ccccc2Sc2ccccc21	-4	19	41	-7	21	34	/	/
COc1cc(OC)cc(C(=O)O/N=C(\N)c2ccccn2)c1	-5	-3	54*	-8	5	-4	-4	/
N/C(=N\OC(=O)c1ccoc1)c1ccc(Br)cc1	-12	0	-46	-1	-2	-4	/	/
Cc1c(NC(=S)NC(=O)c2ccccc2)c(=O)n(-c2ccccc2)n1C	/	1	8	-11	6	1	/	/
COCCn1cnc2c(c1=O)c1nc3ccccc3nc1n2/N=C/c1cccc(OC)c1	45	23	42	18	25	26	/	/
